In the library only some 2.1% were active in any assay of this set; here they are far more common.
TLR4 MyD88 comp: inhibitors of human TLR4-MyD88 binding; O00206+Q99836; HeLa CL3-4 TLR4/MyD88 BLA complementation, FRET ratio; inhibition, % at 8.4 µM; actives 0.18% (n = 200,000); in the data active means inhibition above about 25%
Target sequence (O00206 whole entry, looked up): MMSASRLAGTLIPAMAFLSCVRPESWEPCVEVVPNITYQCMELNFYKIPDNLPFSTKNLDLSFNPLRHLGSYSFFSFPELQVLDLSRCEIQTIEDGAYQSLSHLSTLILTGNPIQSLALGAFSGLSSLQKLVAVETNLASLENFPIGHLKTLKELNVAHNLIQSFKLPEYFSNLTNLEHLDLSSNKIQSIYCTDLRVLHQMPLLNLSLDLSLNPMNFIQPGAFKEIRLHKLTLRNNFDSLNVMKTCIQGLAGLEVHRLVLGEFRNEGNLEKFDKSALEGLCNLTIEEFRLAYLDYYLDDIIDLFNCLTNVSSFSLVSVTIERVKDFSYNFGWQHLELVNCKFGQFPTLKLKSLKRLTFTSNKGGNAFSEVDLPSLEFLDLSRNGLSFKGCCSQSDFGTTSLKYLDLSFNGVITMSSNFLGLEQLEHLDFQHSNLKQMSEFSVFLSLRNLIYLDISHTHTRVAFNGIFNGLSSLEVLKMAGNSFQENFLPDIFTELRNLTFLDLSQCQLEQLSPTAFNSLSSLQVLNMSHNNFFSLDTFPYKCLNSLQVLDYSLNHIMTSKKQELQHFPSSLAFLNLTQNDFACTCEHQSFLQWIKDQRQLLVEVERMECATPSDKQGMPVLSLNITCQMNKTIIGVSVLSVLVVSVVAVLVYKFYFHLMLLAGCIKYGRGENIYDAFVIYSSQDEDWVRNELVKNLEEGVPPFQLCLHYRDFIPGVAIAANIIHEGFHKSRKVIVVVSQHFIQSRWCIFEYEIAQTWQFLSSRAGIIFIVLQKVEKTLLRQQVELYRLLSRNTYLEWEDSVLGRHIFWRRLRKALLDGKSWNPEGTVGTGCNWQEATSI
Target sequence (Q99836 whole entry, looked up): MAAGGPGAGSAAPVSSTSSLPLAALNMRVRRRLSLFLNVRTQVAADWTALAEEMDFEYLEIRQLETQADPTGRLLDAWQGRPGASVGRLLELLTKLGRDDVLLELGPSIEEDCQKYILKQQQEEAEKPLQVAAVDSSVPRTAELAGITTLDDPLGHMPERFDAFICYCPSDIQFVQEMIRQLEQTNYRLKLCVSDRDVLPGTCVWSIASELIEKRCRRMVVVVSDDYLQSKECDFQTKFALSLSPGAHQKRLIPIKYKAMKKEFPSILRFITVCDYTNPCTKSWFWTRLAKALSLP
beta cell repl: inducers of beta-cell replication in MIN6 cells; AID 2380; MIN6 cells proliferation, ATPlite luminescence, 48 h; cells starved in 0.2% serum; 100% = growth in 10% serum; actives 0.29% (n = 330,000); proliferation, % at 10 µM;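 active means compounds whose signal lies at least 3.5 SD above the mean of all wells on their plate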
NOD2-RIPK2 inh: inhibitors of human NOD2-RIPK2 interaction; CHO BLA complementation NOD2-RIPK2, CCF4 ratio; inhibition, % at 4.98 µM; actives 0.38% (n = 360,000); in the data active means inhibition above about 21%
MC4R barr agon: agonists of human melanocortin 4 receptor (MC4R) beta-arrestin. U2OS MC4R beta-arrestin complementation, luminescence; percent of melanotan II response, DMSO zero. activation, % at 8.9 µM. actives 0.98% (n = 360,000);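 active means activation above a per-plate cutoff, the mean activation of sample wells on that plate plus 3 SD, cut at about 8% in these data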
TLR9-MyD88 block: inhibitors of human TLR9-MyD88 binding; actives 0.21% (n = 340,000); Q9NR96+Q99836; CHO BLA complementation TLR9-MyD88, CCF4 FRET ratio; inhibition, % at 4.98 µM;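 active means inhibition above the mean over all tested compounds plus 3 SD, cut at about 21% in these data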
MC4R antag cAMP: antagonists of human melanocortin 4 receptor (MC4R). P32245. MC4R-expressing cells, MTII-stimulated cAMP, LANCE TR-FRET. inhibition, % at 6.5 µM. actives 0.48% (n = 360,000). AID 540295;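 active means inhibition above its plate's cutoff, the mean of tested wells on that plate plus 3 SD, cut at about 29% in these data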
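Test system: U2OS cells stably expressing human melanocortin 4 receptor (MC4R); also added: Melanotan II challenge; compound: 6.5 µM single dose; timing: 30-min compound preincubation, 1-h Melanotan II challenge, 1-h detection, room temperature; signal: Eu-cAMP/anti-cAMP TR-FRET, emission 671 nm; repeats: one well per compound, no replicates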
MC4R barr conf: human MC4R beta-arrestin agonism confirmation | actives 31% (n = 2,400) | shares compounds with MC4R barr agon | U2OS MC4R beta-arrestin recruitment, luminescence; scaled DMSO 0%, Melanotan II 100% | AID 602192 | activation, % at 8.9 µM;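 active means mean activation across replicates above the hit cutoff set in the earlier primary screen, cut at about 8% in these data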
MOR DOR agonist: OPRM1-OPRD1 heterodimer agonism counter-screen; AID 602194; U2OS PathHunter beta-arrestin, beta-gal luminescence; percent of deltorphin B response, DMSO zero; actives 5.8% (n = 2,400); activation, % at 9.2 µM; shares compounds with MC4R barr agon;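 active means mean activation across replicates exceeds the hit threshold derived in the earlier primary screen, cut at about 18% in these data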
A number is an active result.

CCOC(=O)c1cc(-c2ccccc2)sc1NC(=O)CSc1nnc(N)s1 was read as TLR4 MyD88 comp inactive, beta cell repl inactive, NOD2-RIPK2 inh inactive, MC4R barr agon 11, TLR9-MyD88 block inactive, MC4R antag cAMP inactive, MC4R barr conf inactive and MOR DOR agonist inactive.
`CC(=O)c1nn(-c2ccc(Br)cc2)cc1C(=O)c1ccccc1` gave TLR4 MyD88 comp inactive, beta cell repl inactive, NOD2-RIPK2 inh inactive, MC4R barr agon 29, TLR9-MyD88 block inactive, MC4R antag cAMP inactive, MC4R barr conf inactive and MOR DOR agonist 19.
For COc1ccc(C(=O)c2cn(-c3cccc(Br)c3)nc2C(C)=O)cc1 the results were beta cell repl inactive, NOD2-RIPK2 inh inactive, MC4R barr agon 15, TLR9-MyD88 block inactive, MC4R antag cAMP inactive, MC4R barr conf inactive and MOR DOR agonist inactive.
Screening CC(NC(=O)COC(=O)C1(C)CC1(Cl)Cl)c1ccccc1 (configuration not stated) returned beta cell repl inactive, NOD2-RIPK2 inh inactive, MC4R barr agon inactive, TLR9-MyD88 block inactive and MC4R antag cAMP inactive.
Cc1ccc(NC(=O)c2ccccc2OCC(=O)c2ccc(F)cc2)cc1 was read as TLR4 MyD88 comp inactive, beta cell repl inactive, NOD2-RIPK2 inh inactive, MC4R barr agon 51, TLR9-MyD88 block inactive, MC4R antag cAMP inactive, MC4R barr conf 18 and MOR DOR agonist inactive.
For COc1ccc(/C=N/NC(=O)c2sccc2C)c2ccccc12 the results were beta cell repl inactive, NOD2-RIPK2 inh inactive, MC4R barr agon 19.4, TLR9-MyD88 block inactive, MC4R antag cAMP inactive, MC4R barr conf 10.8 and MOR DOR agonist inactive.
CN1CCN(CCCNC(=O)c2ccc(/C=C3/Sc4ccccc4N(Cc4cccc(Cl)c4)C3=O)cc2)CC1 was read as TLR4 MyD88 comp inactive, NOD2-RIPK2 inh inactive, MC4R barr agon 10, TLR9-MyD88 block inactive, MC4R antag cAMP inactive, MC4R barr conf 16 and MOR DOR agonist inactive.
`Oc1ccc(Cl)cc1CNCC1CCCCC1` gave beta cell repl inactive, NOD2-RIPK2 inh inactive, MC4R barr agon inactive, TLR9-MyD88 block inactive and MC4R antag cAMP inactive.
Cc1ccc(OCCNC(=O)c2cncc(Br)c2)cc1C was read as TLR4 MyD88 comp inactive, beta cell repl inactive, NOD2-RIPK2 inh inactive, MC4R barr agon inactive, TLR9-MyD88 block inactive and MC4R antag cAMP inactive.
`Cc1ccc(C(=O)Nc2nc(C(N)Cc3ccc(C(F)(F)F)cc3)cs2)cc1` (configuration not stated) gave NOD2-RIPK2 inh inactive, MC4R barr agon 11, MC4R antag cAMP inactive, MC4R barr conf 24 and MOR DOR agonist inactive.
Screening N#Cc1c(NC(=O)CSc2nnc(-c3ccccc3)o2)sc2c1CCCC2 returned TLR4 MyD88 comp inactive, beta cell repl inactive, NOD2-RIPK2 inh inactive, MC4R barr agon 23, TLR9-MyD88 block inactive, MC4R antag cAMP inactive, MC4R barr conf inactive and MOR DOR agonist inactive.
Screening CN(C)C(=O)NC1c2ccccc2-c2ccccc21 returned beta cell repl inactive, NOD2-RIPK2 inh inactive, MC4R barr agon inactive, TLR9-MyD88 block inactive and MC4R antag cAMP inactive.
For Cc1ccccc1OCC(=O)Nc1sc2c(c1C#N)CCC2 the results were TLR4 MyD88 comp inactive, beta cell repl inactive, NOD2-RIPK2 inh inactive, MC4R barr agon 17, TLR9-MyD88 block inactive, MC4R antag cAMP inactive, MC4R barr conf inactive and MOR DOR agonist inactive.
`O=C(CN1C(=O)CSc2ncccc21)Nc1ccccc1F` gave beta cell repl inactive, NOD2-RIPK2 inh inactive, MC4R barr agon inactive, TLR9-MyD88 block inactive and MC4R antag cAMP inactive.
`Cn1sc2ccccc2c1=O` gave NOD2-RIPK2 inh inactive, MC4R barr agon inactive, TLR9-MyD88 block inactive and MC4R antag cAMP inactive.
Cc1cc(C)nc(Nc2nc(-c3ccccc3)cs2)n1 was read as beta cell repl inactive, NOD2-RIPK2 inh inactive, MC4R barr agon inactive, TLR9-MyD88 block inactive and MC4R antag cAMP inactive.
Screening Cc1ccc(NC(=O)c2sc3ncn(CC(=O)N4CCN(c5ccccn5)CC4)c(=O)c3c2C)cc1 returned NOD2-RIPK2 inh inactive, MC4R barr agon inactive, TLR9-MyD88 block inactive and MC4R antag cAMP inactive.
Screening COc1ccc(Cn2c(C)nc3c(c2=O)c2nc4ccccc4nc2n3Cc2ccco2)cc1 returned NOD2-RIPK2 inh inactive, MC4R barr agon 11, TLR9-MyD88 block inactive, MC4R antag cAMP inactive, MC4R barr conf inactive and MOR DOR agonist inactive.
`CC(=O)c1nn(-c2ccc(Cl)cc2)cc1C(=O)c1ccc(C)cc1` gave beta cell repl inactive, NOD2-RIPK2 inh inactive, MC4R barr agon 21, MC4R antag cAMP inactive, MC4R barr conf 13 and MOR DOR agonist inactive.
Screening Cc1c(C(=O)Nc2ccc(C(F)(F)F)cc2)sc2ncn(CC(=O)N3CCN(c4ccccn4)CC3)c(=O)c12 returned beta cell repl inactive, NOD2-RIPK2 inh inactive, MC4R barr agon 14, TLR9-MyD88 block inactive, MC4R antag cAMP inactive, MC4R barr conf inactive and MOR DOR agonist inactive.
For NNC(=O)CNS(=O)(=O)c1ccc([N+](=O)[O-])cc1 the results were TLR4 MyD88 comp inactive, beta cell repl inactive, NOD2-RIPK2 inh inactive, MC4R barr agon inactive, TLR9-MyD88 block inactive and MC4R antag cAMP inactive.
Screening Cc1ccc(S(=O)(=O)N2C(=O)C(c3ccccc3)SC2=Nc2ccccc2)cc1 (configuration not stated) returned TLR4 MyD88 comp inactive, beta cell repl inactive, NOD2-RIPK2 inh inactive, MC4R barr agon inactive, TLR9-MyD88 block inactive and MC4R antag cAMP inactive.
For CC(C)Cn1c(SCC(=O)N2CCOCC2)nc2ccccc2c1=O the results were beta cell repl inactive, NOD2-RIPK2 inh inactive, MC4R barr agon inactive, TLR9-MyD88 block inactive and MC4R antag cAMP inactive.
Screening CN(Cc1ccco1)C(=O)C1CCCN(c2ncnc3c2nc2n3CCCCC2)C1 (configuration not stated) returned beta cell repl inactive, NOD2-RIPK2 inh inactive, MC4R barr agon inactive, TLR9-MyD88 block inactive and MC4R antag cAMP inactive.
Screening CCOc1ccccc1NC(=O)c1nc(S(=O)(=O)Cc2cccc(C)c2)ncc1Cl returned beta cell repl inactive, NOD2-RIPK2 inh inactive, MC4R barr agon inactive, TLR9-MyD88 block inactive and MC4R antag cAMP inactive.
`O=C(CCCOc1ccc(Cl)cc1Cl)N/N=C/c1ccc(Cl)cc1` gave TLR4 MyD88 comp inactive, beta cell repl inactive, NOD2-RIPK2 inh inactive, MC4R barr agon 9.8, TLR9-MyD88 block inactive, MC4R antag cAMP inactive, MC4R barr conf inactive and MOR DOR agonist inactive.

High-throughput results from PubChem BioAssay.
